Results as given in paper PMC10360211 (Science (New York, N.Y.), 2022).
Entries after “also recorded” stand apart in the source; their conditions may differ. Like-named read-outs stand apart in the source and are kept apart here.

Key:
[1] = target: T1, human α2AAR (Homo sapiens, UniProt P08913); experiment: Gαi BRET G protein activation assay; assay type: cell-based
T1 sequence (P08913 1-465): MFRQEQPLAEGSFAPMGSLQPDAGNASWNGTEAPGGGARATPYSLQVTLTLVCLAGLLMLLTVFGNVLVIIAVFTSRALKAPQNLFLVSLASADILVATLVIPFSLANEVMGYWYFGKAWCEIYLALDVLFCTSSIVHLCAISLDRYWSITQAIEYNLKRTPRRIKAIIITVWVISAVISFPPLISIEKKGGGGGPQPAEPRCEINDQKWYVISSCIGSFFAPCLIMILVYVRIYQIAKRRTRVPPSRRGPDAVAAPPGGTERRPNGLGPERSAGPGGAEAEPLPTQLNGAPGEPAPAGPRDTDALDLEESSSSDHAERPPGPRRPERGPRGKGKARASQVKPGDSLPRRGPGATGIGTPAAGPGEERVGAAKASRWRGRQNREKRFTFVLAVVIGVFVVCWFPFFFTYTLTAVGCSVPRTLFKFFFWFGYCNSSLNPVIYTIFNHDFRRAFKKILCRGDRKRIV
Summary of the method: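 HEK293T cells were co-transfected with α2AAR, Gαi1-RLucII, Gβ1 and Gγ2-GFP10. After 48 h the medium was replaced with PBS and cells were stimulated with ligand for 10 min at 37°C. Coelenterazine 400a (2.5 µM final) was added 5 min before reading. BRET was taken as acceptor/donor emission (515/410 nm) and normalised to buffer (0%) and maximal norepinephrine (100%). There were 3–17 experiments, each in duplicate. Receptor surface expression was checked by anti-FLAG ELISA.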

[2] = target: T1, human α2AAR; experiment: ebBRET-based EMTA G protein and β-arrestin coupling panel; assay type: cell-based
Summary of the method: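 ebBRET in HEK293SL cells transfected with premixed biosensor DNA plus α2AAR using PEI (3:1). DNA was 0.57 μg, or 1 μg total for G12/13, and cells were seeded at 3.5×10^4 cells/well for 48 h. Gα activation was read as translocation of RlucII-tagged effectors (p63-RhoGEF for Gq/11, Rap1-GAP for Gi/o, PDZ-RhoGEF for G12/13) to rGFP-CAAX. β-arrestin-1/2-RlucII was also read against rGFP-CAAX. Cells sat in Tyrode HEPES 1 h, then received increasing compound concentrations 10 min at 37°C, with 1 μM Prolume purple for the final 6 min.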

[3] = target: T1, human α2AAR; experiment: Internalization assay with rGFP-CAAX and rGFP-FYVE biosensors; assay type: cell-based; details: for receptor internalization: both biosensors
[4] = Pharmacokinetics in mice; assay type: in vivo; details: 10-mg/kg i.v. and 30-mg/kg p.o.
Summary of the method: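 C57BL/6 mice were dosed 10 mg/kg i.v. or 30 mg/kg p.o., with vehicle-dosed groups alongside. One analogue was formulated in 20% v/v HβCD in saline. Sparse sampling used three mice per time point (one for vehicle). Blood was drawn from the orbital sinus into K3EDTA under tribromoethanol (150 mg/kg i.p.), and plasma was spun at 4000 rpm, 10 min, 4°C. Brain was homogenised in ice-cold PBS. Samples were analysed by HPLC-MS/MS; values below LLOQ were set to zero.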

[5] = Metabolic stability in rat liver microsomes; assay type: in vitro ADME; details: male rat liver microsomes, 1 hour, 20 μM
Summary of the method: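 Pooled male Sprague Dawley rat liver microsomes (0.25 mg protein per tube) were incubated with test compound or a positive control (20 µM final). Buffer was 50 mM Tris, 5 mM MgCl2, pH 7.4. Incubation was at 37°C on a rotating carousel.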

[6] = tested on: spared nerve injury (SNI) mice; experiment: SNI model of neuropathic pain, mechanical; assay type: in vivo
Summary of the method: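 Spared nerve injury: under isoflurane, two of the three sciatic nerve branches were ligated and transected distally, leaving the sural nerve intact. Testing was done 7–14 days after injury. Atipamezole (2 mg/kg i.p.) was given 15 min before s.c. agonist, and testing followed 30 min after agonist. Hindpaw thresholds were measured with von Frey filaments by the up-down method, by a blinded experimenter.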

[7] = tested on: naïve (uninjured) mice; experiment: Mechanical withdrawal thresholds in naïve mice; assay type: in vivo; details: 5 mg/kg s.c.
Summary of the method: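 Uninjured mice were habituated for 1 h in Plexiglas cylinders and tested 30 min after s.c. dosing. Hindpaw mechanical thresholds were found with von Frey filaments by the up-down method. The experimenter was blind to treatment, and animals were randomly assigned to compound or vehicle.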

[8] = tested on: mice; experiment: Tail flick; assay type: in vivo; details: tail flick 50°C, s.c.
Summary of the method: (§1)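 WT and α2AAR D79N mice were habituated for 1 h in cylinders and tested 30 min after s.c. dosing. The tail was immersed in a 50°C water bath to measure heat sensitivity. The experimenter was blind to treatment.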

[9] = tested on: α2AAR D79N mutant mice; experiment: Tail flick; assay type: in vivo; details: tail flick 50°C, versus WT
Summary of the method: as §1

[10] = tested on: mice; experiment: Rotarod motor test; assay type: in vivo
Summary of the method: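 Mice were first trained three times for 5 min on an accelerating rotating rod before any compound. They were then tested 30 min after s.c. dosing, with the experimenter blind to treatment.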

[11] = target: T2, human α2BAR (Homo sapiens, UniProt P18089); experiment: Radioligand binding, human α2BAR; details: read-out: Kd of radioligand; saturation, HEK293T membranes
T2 sequence (P18089 1-450): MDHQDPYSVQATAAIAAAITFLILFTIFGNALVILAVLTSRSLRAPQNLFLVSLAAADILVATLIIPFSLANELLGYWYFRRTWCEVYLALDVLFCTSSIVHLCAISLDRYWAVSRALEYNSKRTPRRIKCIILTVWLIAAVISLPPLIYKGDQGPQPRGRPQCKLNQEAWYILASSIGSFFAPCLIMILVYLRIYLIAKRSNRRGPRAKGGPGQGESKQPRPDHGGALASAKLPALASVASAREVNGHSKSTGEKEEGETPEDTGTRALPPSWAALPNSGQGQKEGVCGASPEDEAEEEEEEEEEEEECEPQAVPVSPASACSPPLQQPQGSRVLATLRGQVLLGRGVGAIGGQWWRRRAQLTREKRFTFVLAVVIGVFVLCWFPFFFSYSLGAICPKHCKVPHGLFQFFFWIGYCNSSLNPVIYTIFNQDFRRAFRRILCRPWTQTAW

[12] = target: T3, murine α2AAR (Mus musculus, UniProt Q01338); experiment: Radioligand binding, murine α2AAR; details: read-out: Kd of radioligand; saturation, HEK293T membranes
T3 sequence (Q01338 1-465): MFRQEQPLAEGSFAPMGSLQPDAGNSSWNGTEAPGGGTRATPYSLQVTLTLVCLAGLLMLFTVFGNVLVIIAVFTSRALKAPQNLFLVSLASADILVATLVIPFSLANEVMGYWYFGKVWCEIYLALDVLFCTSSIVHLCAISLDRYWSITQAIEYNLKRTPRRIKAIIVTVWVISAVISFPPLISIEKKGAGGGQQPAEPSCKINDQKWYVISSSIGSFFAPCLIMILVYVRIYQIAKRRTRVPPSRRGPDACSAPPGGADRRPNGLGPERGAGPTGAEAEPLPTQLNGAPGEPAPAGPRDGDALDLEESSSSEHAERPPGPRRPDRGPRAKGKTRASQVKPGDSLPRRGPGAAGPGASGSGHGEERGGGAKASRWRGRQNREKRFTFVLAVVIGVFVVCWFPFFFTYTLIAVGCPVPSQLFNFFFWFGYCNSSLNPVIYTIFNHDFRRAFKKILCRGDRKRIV

[13] = target: T1, human α2AAR; experiment: Radioligand binding, human α2AAR; details: read-out: Kd of radioligand; saturation, HEK293T membranes
[14] = target: T4, human α2C (Homo sapiens, UniProt P18825); experiment: Radioligand binding, α2C; details: read-out: Kd of radioligand; saturation, HEK293T membranes
T4 sequence (P18825 1-462): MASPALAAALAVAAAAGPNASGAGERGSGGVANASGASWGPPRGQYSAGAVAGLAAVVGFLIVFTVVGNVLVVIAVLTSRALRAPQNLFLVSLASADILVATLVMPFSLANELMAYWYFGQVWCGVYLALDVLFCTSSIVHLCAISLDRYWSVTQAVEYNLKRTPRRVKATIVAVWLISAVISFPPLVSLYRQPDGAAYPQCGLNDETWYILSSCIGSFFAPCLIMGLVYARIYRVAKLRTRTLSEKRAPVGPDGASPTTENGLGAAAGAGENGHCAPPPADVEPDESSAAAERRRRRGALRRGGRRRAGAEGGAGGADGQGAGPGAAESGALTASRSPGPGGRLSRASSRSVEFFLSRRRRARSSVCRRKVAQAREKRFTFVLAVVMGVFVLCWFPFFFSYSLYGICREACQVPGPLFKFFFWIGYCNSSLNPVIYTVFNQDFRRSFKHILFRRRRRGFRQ

[15] = target: α2AAR D128^3.32 mutant receptors (Homo sapiens, UniProt P08913, D128A); assay type: cell-based; details: D128^3.32A versus wild type
[16] = tested on: α2AAR D128^3.32 mutant receptors; assay type: cell-based, human
[17] = tested on: mice; experiment: Constipation assay; details: i.p.; morphine 10 mg/kg, dexmedetomidine 30 μg/kg, ‘9087 5 mg/kg; versus vehicle

Sequence of α2AAR D128^3.32 mutant receptors (Homo sapiens, UniProt P08913, D128A) (P08913 whole entry D128A): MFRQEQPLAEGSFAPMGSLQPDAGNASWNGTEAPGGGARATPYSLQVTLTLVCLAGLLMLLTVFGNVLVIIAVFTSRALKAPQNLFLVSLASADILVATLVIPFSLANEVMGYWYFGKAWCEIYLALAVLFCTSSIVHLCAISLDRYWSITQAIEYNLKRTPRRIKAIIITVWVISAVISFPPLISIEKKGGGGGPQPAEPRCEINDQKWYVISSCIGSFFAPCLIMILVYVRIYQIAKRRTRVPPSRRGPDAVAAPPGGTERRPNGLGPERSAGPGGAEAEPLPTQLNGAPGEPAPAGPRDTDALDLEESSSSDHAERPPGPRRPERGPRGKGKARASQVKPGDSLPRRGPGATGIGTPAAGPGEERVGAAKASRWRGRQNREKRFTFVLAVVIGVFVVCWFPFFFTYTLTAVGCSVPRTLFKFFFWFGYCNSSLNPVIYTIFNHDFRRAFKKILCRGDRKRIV

SMILES: Clc1ccc2cccc(Nc3ccncc3)c2c1 [PS75]
- increased potency compared with ‘9087 ([1]; Gi activation): 11 fold
- Emax, Gi activation ([1]; Gαi BRET, % of norepinephrine response): 82%
- EC50 ([1]; abstract): 4.8 nM
- G protein and β-arrestin subtype signaling profile [2]: preferentially activated Gi, Go, and Gz (Gi/o/z) signaling; also recorded: retained the preferential signaling through the Gi/o versus other G protein families and β-arrestins
- receptor internalization [3]: negligible receptor internalization
- disappearance of α2AARs from the plasma membrane ([3]; α2AAR-RlucII/rGFP-CAAX biosensor): no effect
- relocalization of the receptors in endosomes ([3]; α2AAR-RlucII/rGFP-FYVE biosensor): marginal effect at the highest concentrations
- oral bioavailability [4]: fully bio-available
- metabolic stability [5]: remain largely unmodified
- effect of atipamezole on the agonist's effect ([6]; atipamezole 2 mg/kg i.p. 15 min before agonist): partially reversed
- effect on mechanical thresholds / allodynia ([6]; s.c.): completely reversed the mechanical hypersensitivity
- baseline mechanical withdrawal thresholds [7]: did increase the mechanical thresholds
- withdrawal latencies [8]: increased withdrawal latencies
- analgesia in D79N mutant mice [9]: substantially decreases the analgesia
- reduction of analgesia in D79N mutant mice [9]: > 50%
- motor impairment and sedation [10]: did not have an effect on the rotarod test; also recorded: do not cause sedation or motor impairment at analgesic doses

SMILES: COC1(C2=NCCN2)COc2ccccc2O1 (centres unmarked) [[^3H]RX82,1002]
- Kd [11]: 2.3 ± 0.52 nM
- Kd [12]: 1.8 ± 0.61 nM
- Kd [13]: 0.54 ± 0.024 nM
- Kd [14]: 0.58 ± 0.11 nM

SMILES: Brc1c(NC2=NCCN2)ccc2nccnc12 [brimonidine]
- G protein and β-arrestin subtype signaling profile [2]: strongly activated multiple additional G proteins and β-arrestins
- receptor internalization [3]: comparable responses for both biosensors

SMILES: Cc1cccc([C@H](C)c2cnc[nH]2)c1C [dexmedetomidine]
- G protein and β-arrestin subtype signaling profile [2]: strongly activated multiple additional G proteins and β-arrestins
- receptor internalization [3]: about half of this response
- Gi EC50 fold higher [15]: 170,000 fold
- Gi activation and β-arrestin recruitment on substitutions to D128^3.32 [16]: almost complete loss
- analgesia in D79N mutant mice [9]: no longer induced analgesia in the mutant mice
- analgesia in D79N mutant mice ([9]; listed as DEX): substantially decreases the analgesia
- motor impairment and sedation [10]: complete sedation; also recorded: full sedation
- motor impairment and sedation ([10]; listed as DEX): significant impairment and complete sedation at higher doses

SMILES: CN1CC[C@]23c4c5ccc(O)c4O[C@H]2[C@@H](O)C=C[C@H]3[C@H]1C5 [morphine]
- analgesia in D79N mutant mice [9]: does not affect; also recorded: not significantly altered by the mutation
- constipation, accumulated pellets over 6 hours [17]: induced constipation

SMILES: NC[C@H](O)c1ccc(O)c(O)c1 [norepinephrine]
- G protein and β-arrestin subtype signaling profile [2]: strongly activated multiple additional G proteins and β-arrestins
- receptor internalization [3]: comparable responses for both biosensors
- Gi activation and β-arrestin recruitment on substitutions to D128^3.32 [16]: almost complete loss
